# The source made the active and inactive calls. The calls are words filed in the database; no cut-off is given here.
# Columns and labels:
# SF-539 = assay: Growth inhibition of human SF539 cells; type: functional
# M14 = assay: Growth inhibition of human M14 cells; type: functional
# OVCAR-5 = assay: Growth inhibition of human OVCAR5 cells; type: functional
# HL-60(TB) = assay: Growth inhibition of human HL-60(TB) cells; type: functional
# SNB-75 = assay: Growth inhibition of human SNB75 cells; type: functional
# ACHN = assay: Growth inhibition of human ACHN cells; type: functional
# SK-MEL-28 = assay: Growth inhibition of human SK-MEL-28 cells; type: functional
# [1] = Growth inhibition of human […] cells; type: functional
# SNB-19 = assay: Growth inhibition of human SNB19 cells; type: functional
# SN12C = assay: Growth inhibition of human SN12C cells; type: functional
# SW-620 = assay: Growth inhibition of human SW620 cells; type: functional
# UO-31 = assay: Growth inhibition of human UO31 cells; type: functional
# HCC 2998 = assay: Growth inhibition of human HCC2998 cells; type: functional
# HT-29 = assay: Growth inhibition of human HT-29 cells; type: functional
# HCT-15 = assay: Growth inhibition of human HCT15 cells; type: functional
# UACC-62 = assay: Growth inhibition of human UACC62 cells; type: functional
# LOX IMVI = assay: Growth inhibition of human LOXIMVI cells; type: functional
# NCI-H322M = assay: Growth inhibition of human NCI-H322M cells; type: functional
# SK-MEL-5 = assay: Growth inhibition of human SK-MEL-5 cells; type: functional
# TK-10 = assay: Growth inhibition of human TK10 cells; type: functional
# [2] = target: T1, Kinesin-like protein Klp61F (Drosophila melanogaster) (UniProt P46863); assay: Inhibition of Drosophila melanogaster Klp61F in S2 cells at 100 uM up to 7 hrs by immunofluorescence analysis; type: cell-based
# T1 sequence (whole entry): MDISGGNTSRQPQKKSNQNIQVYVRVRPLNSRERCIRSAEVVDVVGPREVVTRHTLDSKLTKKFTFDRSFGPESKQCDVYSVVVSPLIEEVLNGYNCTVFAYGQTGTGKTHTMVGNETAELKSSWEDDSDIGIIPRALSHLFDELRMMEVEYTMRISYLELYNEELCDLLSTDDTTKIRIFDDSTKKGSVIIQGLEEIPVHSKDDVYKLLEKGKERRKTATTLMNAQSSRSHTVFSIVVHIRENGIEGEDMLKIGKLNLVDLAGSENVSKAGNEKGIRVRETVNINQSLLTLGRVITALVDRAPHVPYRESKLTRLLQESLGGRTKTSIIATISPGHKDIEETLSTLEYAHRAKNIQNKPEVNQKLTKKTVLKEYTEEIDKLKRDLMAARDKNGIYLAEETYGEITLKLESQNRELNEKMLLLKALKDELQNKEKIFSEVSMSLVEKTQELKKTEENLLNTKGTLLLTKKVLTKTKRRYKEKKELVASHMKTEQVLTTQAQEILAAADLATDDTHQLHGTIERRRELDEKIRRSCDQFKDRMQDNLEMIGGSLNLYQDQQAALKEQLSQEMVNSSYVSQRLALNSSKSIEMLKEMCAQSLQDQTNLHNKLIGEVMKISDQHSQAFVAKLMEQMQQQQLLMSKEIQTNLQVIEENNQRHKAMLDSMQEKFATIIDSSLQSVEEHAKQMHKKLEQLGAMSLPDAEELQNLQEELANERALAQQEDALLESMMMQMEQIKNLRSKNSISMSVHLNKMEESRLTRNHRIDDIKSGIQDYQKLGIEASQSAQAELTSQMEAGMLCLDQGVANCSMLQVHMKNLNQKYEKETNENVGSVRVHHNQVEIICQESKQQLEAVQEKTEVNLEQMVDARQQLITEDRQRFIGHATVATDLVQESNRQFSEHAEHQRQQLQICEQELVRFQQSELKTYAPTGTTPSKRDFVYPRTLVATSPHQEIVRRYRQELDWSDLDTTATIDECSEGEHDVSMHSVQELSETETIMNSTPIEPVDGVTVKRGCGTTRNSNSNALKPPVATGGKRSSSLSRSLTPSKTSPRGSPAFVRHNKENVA
# Outline: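 Drosophila S2 cells were exposed to compound over a three-log concentration range up to 100 μM, with treatments extending up to 7 h. Bipolar spindle formation was scored by immunofluorescence.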
# SK-OV-3 [3] = assay: Growth inhibition of human SKOV3 cells; type: functional
# [4] = Inhibition of bipolar spindle formation in Strongylocentrotus purpuratus eggs; type: functional, Egg
# Outline: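 S. purpuratus eggs (gametes released with 0.5M KCl) were fertilized in artificial seawater with 2 mM 3-amino triazole and stripped of envelopes 20 min post-fertilization. They were then cultured with 0.1% DMSO or inhibitor at 100 nM–100 μM, fixed at first mitosis and stained for microtubules and DNA. 100 cells per condition were scored for bipolar spindles to derive EC50.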
# NCI-H226 = assay: Growth inhibition of human NCI-H226 cells; type: functional
# HeLa [5] = assay: Induction of KSP depletion in human HeLa cells after 4 hrs by immunofluorescence analysis; type: functional, cell-based
# Outline: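 HeLa cells were treated 4 h across a concentration series of compound in DMSO, then fixed in 100% MeOH at −20 °C. They were probed overnight at 4 °C with mouse anti-KSP and rabbit anti-EB1 to mark microtubules, with Alexa Fluor secondaries and DNA counterstain. KSP (green channel) images were taken at equivalent exposure times.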
# K562 = assay: Growth inhibition of human K562 cells; type: functional
# OVCAR-3 = assay: Growth inhibition of human OVCAR3 cells; type: functional
# HeLa [6] = assay: Effect on interphase microtubule organization in human HeLa cells at 1 uM; type: functional, cell-based
# Outline: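 HeLa cells were grown in MEM/Earle's BSS with 10% FBS at 37 °C and 5% CO2, then treated 4 h with 1 μM compound or 0.1% DMSO carrier. Cells were fixed in 100% MeOH at −20 °C and blocked in PBS-5% BSA. They were stained overnight at 4 °C with mouse anti-tubulin and for DNA, then imaged by epifluorescence with structured illumination.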
# HOP-62 = assay: Growth inhibition of human HOP62 cells; type: functional
# IGROV-1 = assay: Growth inhibition of human IGROV1 cells; type: functional
# HeLa [7] = assay: Inhibition of bipolar spindle formation in human HeLa cells at 1 uM; type: functional, cell-based
# Outline: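 HeLa cells were grown in MEM with Earle's BSS, 10% FBS, sodium bicarbonate and pyruvate at 37°C in 5% CO2. They were exposed to compound in DMSO for 4 h, with 0.1% DMSO as carrier control. Cells were fixed in −20°C methanol and immunostained for tubulin, with DNA counterstained. Bipolar spindle formation was scored in 100 mitotic cells per condition.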
# CAKI-1 = assay: Growth inhibition of human Caki1 cells; type: functional
# CCRF-CEM = assay: Growth inhibition of human CCRF-CEM cells; type: functional
# SF-268 = assay: Growth inhibition of human SF268 cells; type: functional
# OVCAR-4 = assay: Growth inhibition of human OVCAR4 cells; type: functional
# UACC-257 = assay: Growth inhibition of human UACC257 cells; type: functional
# Malme-3M = assay: Growth inhibition of human MALME-3M cells; type: functional
# [8] = target: Kinesin-like protein KIF11 (Homo sapiens, UniProt P52732); assay: Inhibition of human recombinant microtubule-activated KSP motor domain ATPase activity after 10 mins by end-point assay
# NCI-H522 = assay: Growth inhibition of human NCI-H522 cells; type: functional
# EKVX = assay: Growth inhibition of human EKVX cells; type: functional
# SR = assay: Growth inhibition of human SR cells; type: functional
# MOLT-4 = assay: Growth inhibition of human MOLT4 cells; type: functional
# SF-295 = assay: Growth inhibition of human SF295 cells; type: functional
# U-251 = assay: Growth inhibition of human U251 cells; type: functional
# COLO 205 = assay: Growth inhibition of human COLO205 cells; type: functional
# SK-MEL-2 = assay: Growth inhibition of human SK-MEL-2 cells; type: functional
# HCT-116 = assay: Growth inhibition of human HCT116 cells; type: functional
# SK-OV-3 [9] = assay: Ratio of GI50 for human M14 cells to GI50 for human SK-OV-3 cells; type: functional
# A549 = assay: Growth inhibition of human A549 cells; type: functional
# NCI-H23 = assay: Growth inhibition of human NCI-H23 cells; type: functional
# 786-0 = assay: Growth inhibition of human 786-0 cells; type: functional
# OVCAR-8 = assay: Growth inhibition of human OVCAR8 cells; type: functional
# Chain of Kinesin-like protein KIF11 (P52732 whole entry, the tested form may be a part): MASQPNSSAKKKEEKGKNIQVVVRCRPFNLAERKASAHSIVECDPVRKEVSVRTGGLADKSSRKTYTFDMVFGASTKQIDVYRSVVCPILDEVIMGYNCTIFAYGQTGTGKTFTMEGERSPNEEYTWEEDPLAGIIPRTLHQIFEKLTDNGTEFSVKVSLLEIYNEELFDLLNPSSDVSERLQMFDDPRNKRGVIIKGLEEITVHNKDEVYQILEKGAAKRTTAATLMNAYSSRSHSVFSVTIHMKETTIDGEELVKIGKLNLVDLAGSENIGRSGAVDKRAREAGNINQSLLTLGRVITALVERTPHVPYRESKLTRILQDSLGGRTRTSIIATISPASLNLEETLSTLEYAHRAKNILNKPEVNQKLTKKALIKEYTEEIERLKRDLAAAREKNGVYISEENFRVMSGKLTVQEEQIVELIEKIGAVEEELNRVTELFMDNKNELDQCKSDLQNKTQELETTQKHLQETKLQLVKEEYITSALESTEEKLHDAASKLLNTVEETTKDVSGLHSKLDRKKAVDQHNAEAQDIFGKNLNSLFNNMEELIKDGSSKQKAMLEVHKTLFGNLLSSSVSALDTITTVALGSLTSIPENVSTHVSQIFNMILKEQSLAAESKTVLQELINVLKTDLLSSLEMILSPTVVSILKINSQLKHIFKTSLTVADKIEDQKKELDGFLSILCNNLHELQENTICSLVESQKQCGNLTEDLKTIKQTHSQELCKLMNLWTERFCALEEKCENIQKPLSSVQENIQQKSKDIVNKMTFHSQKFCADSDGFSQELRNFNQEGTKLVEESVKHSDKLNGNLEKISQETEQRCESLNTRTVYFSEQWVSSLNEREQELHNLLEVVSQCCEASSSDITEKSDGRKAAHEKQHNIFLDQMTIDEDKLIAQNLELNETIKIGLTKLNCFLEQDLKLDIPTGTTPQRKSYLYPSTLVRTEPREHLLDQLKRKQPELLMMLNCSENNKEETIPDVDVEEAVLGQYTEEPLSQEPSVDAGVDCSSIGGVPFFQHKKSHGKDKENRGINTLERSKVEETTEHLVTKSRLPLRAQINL
compound,measurement,setting,value
CCOC(=O)C1=C(C)NC(=S)NC1c1cccc(O)c1 (centres undefined) [MONASTROL],GI50,SF-539,50100 nM
same,GI50,M14,25100 nM
same,GI50,OVCAR-5,79400 nM
same,GI50,HL-60(TB),25100 nM
same,GI50,SNB-75,39800 nM
same,GI50,ACHN,79400 nM
same,GI50,SK-MEL-28,79400 nM
same,GI50,[1],31600 nM
same,GI50,SNB-19,79400 nM
same,GI50,SN12C,39800 nM
same,GI50,SW-620,39800 nM
same,GI50,UO-31,100000 nM
same,GI50,HCC 2998,39800 nM
same,GI50,HT-29,79400 nM
same,GI50,HCT-15,39800 nM
same,GI50,UACC-62,39800 nM
same,GI50,LOX IMVI,79400 nM
same,GI50,NCI-H322M,39800 nM
same,GI50,SK-MEL-5,39800 nM
same,GI50,TK-10,100000 nM
COc1ccc(C(SC[C@@H](N)C(=O)O)(c2ccccc2)c2ccccc2)cc1,inhibition,[2],inactive
COc1ccc(C(SC[C@H](N)C(=O)O)(c2ccccc2)c2ccccc2)cc1,inhibition,[2],inactive
N[C@@H](CSC(c1ccccc1)(c1ccccc1)c1ccccc1)C(=O)O [S-TRITYL-L-CYSTEINE],GI50,SK-OV-3 [3],100000 nM
same,GI50,OVCAR-5,100000 nM
same,EC50,[4],≥ 100000 nM
same,GI50,NCI-H226,100000 nM
same,GI50,UO-31,100000 nM
same,Activity,HeLa [5],Dose-dependent effect
same,inhibition,[2],inactive
COc1ccc(C(SCCN)(c2ccccc2)c2ccccc2)cc1,GI50,K562,40 nM
same,GI50,OVCAR-3,150 nM
same,GI50,SF-539,250 nM
same,GI50,M14,30 nM
same,GI50,SK-OV-3 [3],80 nM
same,Activity,HeLa [6],inactive
same,GI50,OVCAR-5,570 nM
same,GI50,HOP-62,660 nM
same,GI50,IGROV-1,150 nM
same,GI50,SNB-75,600 nM
same,GI50,ACHN,690 nM
same,inhibition,HeLa [7],Active
same,GI50,CAKI-1,190 nM
same,GI50,CCRF-CEM,160 nM
same,GI50,SK-MEL-28,640 nM
same,GI50,NCI-H226,1740 nM
same,GI50,SF-268,150 nM
same,GI50,OVCAR-4,1400 nM
same,GI50,UACC-257,700 nM
same,GI50,Malme-3M,220 nM
same,GI50,[1],310 nM
same,IC50,[8],136 nM
same,GI50,NCI-H522,40 nM
same,GI50,SNB-19,340 nM
same,GI50,EKVX,390 nM
same,GI50,SN12C,130 nM
same,GI50,SW-620,70 nM
same,GI50,SR,130 nM
same,GI50,UO-31,500 nM
same,GI50,HCC 2998,240 nM
same,GI50,MOLT-4,500 nM
same,GI50,SF-295,180 nM
same,GI50,HT-29,350 nM
same,GI50,U-251,50 nM
same,GI50,COLO 205,210 nM
same,GI50,SK-MEL-2,60 nM
same,GI50,HCT-15,50 nM
same,GI50,UACC-62,400 nM
same,GI50,LOX IMVI,500 nM
same,inhibition,[2],inactive
same,GI50,HCT-116,40 nM
same,RatioGI50,SK-OV-3 [9],1250
same,GI50,A549,100 nM
same,GI50,NCI-H23,510 nM
same,GI50,NCI-H322M,60 nM
same,GI50,786-0,400 nM
same,GI50,SK-MEL-5,50 nM
same,GI50,OVCAR-8,120 nM
same,GI50,TK-10,1560 nM
COc1ccc(C(SC[C@@H](N)CO)(c2ccccc2)c2ccccc2)cc1,inhibition,[2],inactive

# From ChEMBL document CHEMBL1817631, “Synthesis and characterization of tritylthioethanamine derivatives with potent KSP inhibitory activity” (Bioorg Med Chem, 2011)
